Usually MIC stands for the least concentration at which growth counts as inhibited. Low values mean a more susceptible organism, high ones a less susceptible organism.

Activity calls are given as the source filed them. The rule behind the calls is not given here. Residues, ends and D or L forms follow the SMILES beside them. *: point of attachment. BODIPY(FL) = CC1=CC(C)=[N+]2C1=Cc1ccc(CCC(=O)*)n1[B-]2(F)F; Propyl(3-PMe3+) = C[P+](C)(C)CCC*; CH2CH2P(+)Me3 = C[P+](C)(C)CC*

The source of these data is ChEMBL document CHEMBL4257516, “Synthesis and cellular penetration properties of new phosphonium based cationic amphiphilic peptides” (Medchemcomm, 2018).

A short description of data set [1]: Drug uptake in membrane containing structure of human MCF7 cells at 20 uM after 3 hrs by DAPI/rhodamine phalloidin staining-based fluorescence microscopic method. The format is ADME, cell membranes. To be noted: mcf7, 3 h. The essentials:
(§1)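 MCF7 cells incubated with 20 μM BODIPY-Fl-labelled peptides (label coupled at the N-terminus) using a slightly modified literature protocol. Nuclei counterstained with DAPI and actin cytoskeleton with rhodamine phalloidin. Imaged by fluorescence microscopy; green, blue and red channels merged to localise peptide. Free BODIPY ligand served as control for green signal.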

Data set [2] is described as follows: Drug uptake in nucleus of human MCF7 cells at 20 uM after 3 hrs by DAPI/rhodamine phalloidin staining-based fluorescence microscopic method. The format is ADME, subcellular. To be noted: mcf7, 3 h. The method, boiled down:
(§2)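 Peptides labelled at the N-terminus with BODIPY-Fl; MCF7 cells incubated with 20 μM labelled peptide by a modified literature protocol. Imaged by fluorescence microscopy with DAPI for nuclei and rhodamine phalloidin for cytoskeleton. Green, blue and red images were merged to localise the peptide. Free BODIPY ligand served as a control for green signal.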

For the next data set, the system named is MCF7. As to the kind of experiment: Binding affinity to actin in human MCF7 cells at 20 uM after 3 hrs by DAPI/rhodamine phalloidin staining-based fluorescence microscopic method. Type of data set: cell-based. The method, boiled down:
as §1

Data set [3] can be described thus: Drug uptake in cytoplasm of human MCF7 cells at 20 uM after 3 hrs by DAPI/rhodamine phalloidin staining-based fluorescence microscopic method. The format is ADME, subcellular. To be noted: mcf7, 3 h. The method, boiled down:
as §2

Data set [4] can be described thus: Drug uptake in golgi apparatus of human MCF7 cells at 20 uM after 3 hrs by DAPI/rhodamine phalloidin staining-based fluorescence microscopic method. The format is ADME, subcellular. The conditions noted are these: mcf7, 3 h. The method, boiled down:
as §2

The nature of data set [5]: Cytotoxicity against HEK293 cells assessed as cell viability at 256 uM after 24 hrs by Alamar blue assay relative to control. The format is cell-based. To be noted: human, read-out: Activity. The method, boiled down:
(§3)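 HEK 293 cells exposed to peptides (TFA salts, C-terminal amide, free N-terminus) at 256 and 512 μM; viability as percent, run in triplicate, reported as mean ± SEM.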

The nature of data set [6]: Hemolytic activity in horse erythrocytes at 512 uM after 1 hr relative to control. Type of data set: ADME, cell-based, Equus caballus, Erythrocyte. To be noted: read-out: Activity. The essentials:
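Horse erythrocytes exposed to peptides (TFA salts, C-terminal amide, free N-terminus) at 512 μM; haemolysis as percent, triplicate determinations, reported as mean ± SEM.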

For another data set, the system named is Escherichia coli. Briefly: Antibacterial activity against extended-spectrum beta-lactamases producing Escherichia coli clinical strain 64771 after overnight incubation by microbroth dilution assay. Type of data set: functional. On the technique in general: In broth dilution the organism is exposed to a series of concentrations in liquid medium.
The nature of data set [7]: Cytotoxicity against HEK293 cells assessed as cell viability at 512 uM after 24 hrs by Alamar blue assay relative to control. Type of data set: cell-based. The conditions noted are these: human, read-out: Activity. The method, boiled down: as §3
On the technique in general: The colour change of resazurin is a common sign of viable cells or microbes.

As for `CC[C@H](C)[C@H](NC(=O)[C@H](Cc1c[nH]c2ccccc12)NC(=O)[C@H](CSCC[P+](C)(C)C)NC(=O)[C@H](Cc1c[nH]c2ccccc12)NC(=O)[C@H](Cc1c[nH]c2ccccc12)NC(=O)[C@H](CSCC[P+](C)(C)C)NC(=O)[C@H](CSCC[P+](C)(C)C)NC(=O)CCc1ccc2n1[B-](F)(F)[N+]1=C(C)C=C(C)C1=C2)C(=O)N[C@@H](CSCC[P+](C)(C)C)C(=O)N[C@@H](Cc1c[nH]c2ccccc12)C(N)=O.O=C([O-])C(F)(F)F.O=C([O-])C(F)(F)F.O=C([O-])C(F)(F)F.O=C([O-])C(F)(F)F` ({BODIPY(FL)}-C(CH2CH2P(+)Me3)C(CH2CH2P(+)Me3)WWC(CH2CH2P(+)Me3)WIC(CH2CH2P(+)Me3)W-NH2), the Drug uptake result in data set [1] is reported as “Active”.

For the compound `CC[C@H](C)[C@H](NC(=O)[C@H](Cc1c[nH]c2ccccc12)NC(=O)[C@H](CSCC[P+](C)(C)C)NC(=O)[C@H](Cc1c[nH]c2ccccc12)NC(=O)[C@H](Cc1c[nH]c2ccccc12)NC(=O)[C@H](CSCCC[P+](C)(C)C)NC(=O)[C@H](CSCC[P+](C)(C)C)NC(=O)CCc1ccc2n1[B-](F)(F)[N+]1=C(C)C=C(C)C1=C2)C(=O)N[C@@H](CSCCC[P+](C)(C)C)C(=O)N[C@@H](Cc1c[nH]c2ccccc12)C(N)=O.O=C([O-])C(F)(F)F.O=C([O-])C(F)(F)F.O=C([O-])C(F)(F)F.O=C([O-])C(F)(F)F` ({BODIPY(FL)}-C(CH2CH2P(+)Me3)C(Propyl(3-PMe3+))WWC(CH2CH2P(+)Me3)WIC(Propyl(3-PMe3+))W-NH2), the Drug uptake result in data set [2] is reported as “Not Active”; in data set [3], “Active”. The result in the data set with MCF7 was Active.

Regarding `CC1=CC(C)=[N+]2C1=Cc1ccc(CCC(=O)N[C@@H](CSCC[P+](C)(C)C)C(=O)N[C@@H](Cc3ccccc3)C(=O)N[C@@H](Cc3ccccc3)C(=O)N[C@@H](CSCC[P+](C)(C)C)C(=O)N[C@@H](Cc3ccccc3)C(=O)N[C@@H](Cc3ccccc3)C(=O)N[C@@H](CSCC[P+](C)(C)C)C(=O)N[C@@H](Cc3ccccc3)C(=O)N[C@@H](Cc3ccccc3)C(=O)N[C@@H](CSCC[P+](C)(C)C)C(N)=O)n1[B-]2(F)F.O=C([O-])C(F)(F)F.O=C([O-])C(F)(F)F.O=C([O-])C(F)(F)F.O=C([O-])C(F)(F)F` ({BODIPY(FL)}-C(CH2CH2P(+)Me3)FFC(CH2CH2P(+)Me3)FFC(CH2CH2P(+)Me3)FFC(CH2CH2P(+)Me3)-NH2), the Drug uptake result in [4] and in [2] was “Active” in each case.

As to `CC[C@H](C)[C@H](NC(=O)[C@H](Cc1c[nH]c2ccccc12)NC(=O)[C@H](CSCCC[P+](C)(C)C)NC(=O)[C@H](Cc1c[nH]c2ccccc12)NC(=O)[C@H](Cc1c[nH]c2ccccc12)NC(=O)[C@H](CSCCC[P+](C)(C)C)NC(=O)[C@H](CSCCC[P+](C)(C)C)NC(=O)CCC1=[N+]2C(=Cc3c(C)cc(C)n3[B-]2(F)F)C=C1)C(=O)N[C@@H](CSCCC[P+](C)(C)C)C(=O)N[C@@H](Cc1c[nH]c2ccccc12)C(N)=O.O=C([O-])C(F)(F)F.O=C([O-])C(F)(F)F.O=C([O-])C(F)(F)F.O=C([O-])C(F)(F)F` ({BODIPY(FL)}-C(Propyl(3-PMe3+))C(Propyl(3-PMe3+))WWC(Propyl(3-PMe3+))WIC(Propyl(3-PMe3+))W-NH2), the values for the Drug uptake entry in [2] and in [3] were “Not Active” and “Active”, respectively. In the data set with MCF7, the result was Active.

`CC1=CC(C)=[N+]2C1=Cc1ccc(CCC(=O)N[C@@H](CSCCC[P+](C)(C)C)C(=O)N[C@@H](Cc3ccccc3)C(=O)N[C@@H](Cc3ccccc3)C(=O)N[C@@H](CSCCC[P+](C)(C)C)C(=O)N[C@@H](Cc3ccccc3)C(=O)N[C@@H](Cc3ccccc3)C(=O)N[C@@H](CSCCC[P+](C)(C)C)C(=O)N[C@@H](Cc3ccccc3)C(=O)N[C@@H](Cc3ccccc3)C(=O)N[C@@H](CSCCC[P+](C)(C)C)C(N)=O)n1[B-]2(F)F.O=C([O-])C(F)(F)F.O=C([O-])C(F)(F)F.O=C([O-])C(F)(F)F.O=C([O-])C(F)(F)F` ({BODIPY(FL)}-C(Propyl(3-PMe3+))FFC(Propyl(3-PMe3+))FFC(Propyl(3-PMe3+))FFC(Propyl(3-PMe3+))-NH2): the Drug uptake entry in data set [2] was “Active”. For the same compound, the result with MCF7 was Active.

For the compound H-KRWWKWIRW-NH2, the viability at 24 h, 256 µM in data set [5] worked out at 2%. Further, in data set [6], the hemolysis at 1 h, 512 µM was found to be 14.3%. Further, in the data set on Escherichia coli, the MIC was determined as 1.5 µM. The viability at 24 h, 512 µM in data set [7] came to 0%.
